Measured values from article PMC2709489 (Nature biotechnology, 2009).
Read-outs that look alike come from different tables or passages of the source.

What was measured:
[1] = target: mouse brain serine hydrolases (Homo sapiens, UniProt O75884); type: biochemical
RBBP9 [2] = target: T1, RBBP9 (Homo sapiens, UniProt O75884); type: biochemical
RBBP9 [3] = target: T1, RBBP9; experiment: Gel-based competitive ABPP of RBBP9 with varying Pluronic F-127; type: biochemical; conditions: compound 5 at 10 and 20 µM, emetine 20 µM; 400 nM RBBP9
RBBP9 [4] = target: T1, RBBP9; experiment: Reversibility of RBBP9 inhibition by gel filtration; type: biochemical; conditions: emetine 500 μM or compound 2 50 μM, 30 min, then Sephadex G-25M
[5] = system: endogenous GSTO1 and other SE-rhodamine targets; type: biochemical, human
GSTO1 [6] = target: T2, GSTO1 (Homo sapiens, UniProt P78417); type: biochemical
T2 sequence (P78417 1-241): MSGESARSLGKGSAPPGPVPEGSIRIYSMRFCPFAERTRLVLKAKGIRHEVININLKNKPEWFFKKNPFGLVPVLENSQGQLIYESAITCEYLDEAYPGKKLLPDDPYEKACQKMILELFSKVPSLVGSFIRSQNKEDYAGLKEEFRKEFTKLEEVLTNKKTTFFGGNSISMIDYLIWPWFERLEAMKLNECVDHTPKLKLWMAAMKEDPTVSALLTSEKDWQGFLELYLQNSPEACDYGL

GSTO1 [7] = target: T2, GSTO1; experiment: Reversibility of GSTO1 inhibition by gel filtration; type: biochemical; conditions: 6 and 9 at 280 μM, 7 and 8 at 28 μM, 30 min, then Sephadex G-25M
Summary of the method: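 Recombinant GSTO1 (2 μM) was incubated 30 min with DMSO or test compound, then split. One portion was labeled directly with SE-rhodamine. The other was passed over a Sephadex G-25M gel-filtration column before SE-rhodamine labeling. Both were resolved by SDS-PAGE with in-gel fluorescence read-out.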

T1 sequence (O75884 whole entry): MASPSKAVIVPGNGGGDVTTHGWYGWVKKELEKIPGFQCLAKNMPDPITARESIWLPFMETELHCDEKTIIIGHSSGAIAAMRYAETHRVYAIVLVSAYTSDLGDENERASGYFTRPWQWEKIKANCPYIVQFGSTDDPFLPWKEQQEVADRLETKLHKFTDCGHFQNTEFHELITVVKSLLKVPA
Chain of mouse brain serine hydrolases (O75884 whole entry): as above

CC[C@H]1CN2CCc3cc(OC)c(OC)cc3[C@@H]2C[C@@H]1C[C@H]1NCCc2cc(O)c(OC)cc21 [1a, Cephaeline]
inhibition of RBBP9 by emetine analogues (competitive ABPP) [1]: inhibited RBBP9, albeit with reduced potency relative to emetine

CCC1=C(C[C@H]2NCCc3cc(OC)c(OC)cc32)C[C@H]2c3cc(OC)c(OC)cc3CCN2C1 [1b, Dehydroemetine]
inhibition of RBBP9 (RBBP9 [2]): failed to inhibit RBBP9

CC[C@H]1CN2CCc3cc(OC)c(OC)cc3[C@@H]2C[C@@H]1C[C@H]1NCCc2c1[nH]c1ccc(O)cc21 [1c, Tubulosine]
inhibition of RBBP9 by emetine analogues (competitive ABPP) [1]: inhibited RBBP9, albeit with reduced potency relative to emetine

CC[C@H]1CN2CCc3cc(OC)c(OC)cc3[C@@H]2C[C@@H]1C[C@H]1NCCc2cc(OC)c(OC)cc21 [Compound 1, Emetine]
effect of Pluronic F-127 on inhibitory activity (RBBP9 [3]): did not diminish the inhibitory activity
reversibility of RBBP9 inhibition (RBBP9 [4]): reversible
effect on other SE-rhodamine targets in MDA-MB-231 proteome ([5]; 20 μM): did not inhibit the labeling of GSTO1 or any of the other SE-rhodamine targets
inhibition of GSTO1 in MDA-MB-231 proteome ([5]; 20 μM): did not inhibit the labeling of GSTO1
block of probe labeling of GSTO1 (FluoPol) (GSTO1 [6]): did not block probe labeling of GSTO1

COc1ccc2[nH]c([S+]([O-])Cc3ncc(C)c(OC)c3C)nc2c1 (stereo not drawn) [Compound 6, omeprazole]
inhibition of GSTO1 in MDA-MB-231 proteome ([5]; 1 μM): lost
inhibition of GSTO1 in MDA-MB-231 proteome ([5]; 20 μM): considerably less potent
reversibility of GSTO1 inhibition (GSTO1 [7]): reversible

CO[C@H]1/C=C/O[C@@]2(C)Oc3c(C)c(O)c4c(O)c(c(/C=N/N5CCN(C)CC5)c(O)c4c3C2=O)NC(=O)/C(C)=C\C=C\[C@H](C)[C@H](O)[C@@H](C)[C@@H](O)[C@@H](C)[C@H](OC(C)=O)[C@@H]1C [Compound 9, rifampicin]
inhibition of GSTO1 in MDA-MB-231 proteome ([5]; 1 μM): lost
inhibition of GSTO1 in MDA-MB-231 proteome ([5]; 20 μM): considerably less potent
reversibility of GSTO1 inhibition (GSTO1 [7]): reversible

N[C@@H](CCC(=O)N[C@@H](CS)C(=O)NCC(=O)O)C(=O)O [glutathione]
block of probe labeling of GSTO1 (FluoPol) (GSTO1 [6]): No labeling
